Experimental data as given in ChEMBL document CHEMBL2177003, “Development of target protein-selective degradation inducer for protein knockdown” (Bioorg Med Chem, 2011).
Activity calls are given as the source filed them. No cut-off for these calls is given here.

Tests used:
[1] = target: Baculoviral IAP repeat-containing protein 2 (Homo sapiens) (UniProt Q13490); assay: Induction of auto-degradation of Flag-tagged cIAP1 expressed in HT1080 cells at 0.1 to 10 uM by Western blot analysis; type: cell-based; settings: HT-1080
Chain of Baculoviral IAP repeat-containing protein 2 (Homo sapiens) (Q13490 whole entry): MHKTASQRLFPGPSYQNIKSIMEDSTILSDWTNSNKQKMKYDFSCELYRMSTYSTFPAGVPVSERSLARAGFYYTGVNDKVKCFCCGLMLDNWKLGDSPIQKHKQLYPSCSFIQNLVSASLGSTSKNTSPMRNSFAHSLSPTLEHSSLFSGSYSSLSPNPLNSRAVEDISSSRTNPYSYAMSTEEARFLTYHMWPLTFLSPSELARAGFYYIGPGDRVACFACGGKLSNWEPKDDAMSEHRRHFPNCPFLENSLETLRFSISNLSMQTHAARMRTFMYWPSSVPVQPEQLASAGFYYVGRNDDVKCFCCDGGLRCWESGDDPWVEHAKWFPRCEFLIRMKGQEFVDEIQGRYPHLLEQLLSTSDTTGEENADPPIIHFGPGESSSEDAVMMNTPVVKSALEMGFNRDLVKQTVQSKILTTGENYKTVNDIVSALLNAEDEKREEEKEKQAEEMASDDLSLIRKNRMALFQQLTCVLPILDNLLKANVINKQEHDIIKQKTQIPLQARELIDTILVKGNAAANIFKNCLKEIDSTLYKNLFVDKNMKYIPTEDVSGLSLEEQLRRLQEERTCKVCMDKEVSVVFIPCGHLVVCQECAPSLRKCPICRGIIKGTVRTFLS
Method in brief: (§1)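 FLAG-tagged IAP-expressing HT1080 cells (1 × 10⁶), RPMI 1640 with 10% heat-inactivated FBS at 37 °C, 5% CO₂, treated for the stated period in medium with 10% FBS. SDS lysates equalized by BCA, resolved on 10–20% SDS–PAGE, PVDF, skim-milk block. Probed for CRABP-II, cIAP1, FLAG and β-actin with HRP secondaries, visualized by enhanced chemiluminescence.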

[2] = target: T1, Complex of retinoic acid binding (CRABPII) and inhibitor of apoptosis (cIAP1) proteins (Homo sapiens) (UniProt P29373+Q13490); assay: Binding affinity to Flag-tagged cIAP1/CRABP2 expressed in human HT1080 cells assessed as induction in cIAP1 degradation at 30 uM after 6 hrs by Western blot analysis; type: cell-based; settings: HT-1080; method in brief: as §1
MCF7 = assay: Inhibition of cell proliferation in human MCF7 cells at 1 to 30 uM after 72 hrs by Alamar blue assay; type: functional, cell-based
Method in brief: (§2)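 Cells (IMR-32, HT1080 or MCF-7) seeded at 2 × 10⁴/well and grown 24 h at 37 °C. Compounds at various concentrations added for 0–72 h at 37 °C, 5% CO₂. AlamarBlue then added for 3 h at 37 °C. Fluorescence read at ex 540/em 590 nm and converted to percentage cell growth.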

[3] = target: T1, Complex of retinoic acid binding (CRABPII) and inhibitor of apoptosis (cIAP1) proteins (Homo sapiens); assay: Binding affinity to Flag-tagged cIAP1/CRABP2 expressed in human HT1080 cells assessed as induction in CRABP-2 degradation after 6 hrs by Western blot analysis; type: cell-based; settings: HT-1080; method in brief: as §1
IMR-32 [4] = assay: Induction of apoptosis in human IMR32 cells assessed as activation of caspase 3/7 at 30 uM after 24 hrs by fluorescence assay; type: functional, cell-based
Method in brief: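 IMR-32 cells seeded at 2 × 10⁴/well, grown 24 h, then exposed to compounds for 24 h. Caspase-3/7 homogeneous reagent added, 0.5 h at room temperature. Fluorescence read at ex 485/em 535 nm and expressed as fold change over control. Means of triplicates; ANOVA with Bonferroni-type multiple t test.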

[5] = target: T1, Complex of retinoic acid binding (CRABPII) and inhibitor of apoptosis (cIAP1) proteins (Homo sapiens); assay: Binding affinity to Flag-tagged cIAP1/CRABP2 expressed in human HT1080 cells assessed as induction in cIAP1 degradation at 0.1 to 10 uM after 6 hrs by Western blot analysis; type: cell-based; settings: HT-1080; method in brief: as §1
[6] = target: T1, Complex of retinoic acid binding (CRABPII) and inhibitor of apoptosis (cIAP1) proteins (Homo sapiens); assay: Binding affinity to Flag-tagged cIAP1/CRABP2 expressed in human HT1080 cells assessed as induction in CRABP-2 degradation after 48 hrs by Western blot analysis; type: cell-based; settings: HT-1080; method in brief: as §1
[7] = target: T1, Complex of retinoic acid binding (CRABPII) and inhibitor of apoptosis (cIAP1) proteins (Homo sapiens); assay: Binding affinity to Flag-tagged cIAP1/CRABP2 expressed in human HT1080 cells assessed as induction in CRABP-2 degradation at 1 uM after 6 hrs by Western blot analysis in presence of proteasome inhibitor lactacystin; type: cell-based; settings: HT-1080
Method in brief: (§3)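 HT1080 cells expressing FLAG-tagged cIAP1 were pretreated with proteasome inhibitor (MG132 or lactacystin), then given 1 μM degrader for 6 h. CRABP-II read by Western blot: SDS lysates equalized by BCA, 10–20% SDS–PAGE, PVDF, ECL.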

[8] = target: T1, Complex of retinoic acid binding (CRABPII) and inhibitor of apoptosis (cIAP1) proteins (Homo sapiens); assay: Binding affinity to Flag-tagged cIAP1/CRABP2 expressed in human MCF7 cells assessed as reduction in CRABP2 level at 0.1 uM to 1 uM after 6 hrs by Western blot analysis; type: cell-based
[9] = target: T1, Complex of retinoic acid binding (CRABPII) and inhibitor of apoptosis (cIAP1) proteins (Homo sapiens); assay: Binding affinity to Flag-tagged cIAP1/CRABP2 expressed in human HT1080 cells assessed as formation of ternary complex by GST-pull down assay; type: cell-based; settings: HT-1080
[10] = target: T1, Complex of retinoic acid binding (CRABPII) and inhibitor of apoptosis (cIAP1) proteins (Homo sapiens); assay: Binding affinity to Flag-tagged cIAP1/CRABP2 expressed in human HT1080 cells assessed as reduction in CRABP2 level at 0.1 uM to 1 uM after 6 hrs by Western blot analysis; type: cell-based; settings: HT-1080; method in brief: as §1
[11] = target: T1, Complex of retinoic acid binding (CRABPII) and inhibitor of apoptosis (cIAP1) proteins (Homo sapiens); assay: Binding affinity to Flag-tagged cIAP1/CRABP2 expressed in human IMR32 cells assessed as reduction in CRABP-2 level at 1 to 10 uM after 24 hrs by Western blot analysis; settings: IMR-32
[12] = target: T1, Complex of retinoic acid binding (CRABPII) and inhibitor of apoptosis (cIAP1) proteins (Homo sapiens); assay: Binding affinity to Flag-tagged cIAP1/CRABP2 expressed in human HT1080 cells assessed as induction in CRABP-2 degradation at 1 uM after 6 hrs by Western blot analysis in presence of proteasome inhibitor MG132; type: cell-based; settings: HT-1080; method in brief: as §3
HT-1080 [13] = assay: Inhibition of cell proliferation in human HT1080 cells at 1 to 30 uM after 72 hrs by Alamar blue assay; type: functional, cell-based; method in brief: as §2
HT-1080 [14] = assay: Induction of apoptosis in human HT1080 cells at 1 to 30 uM after 24 hrs by lactate dehydrogenase assay in presence of etoposide; type: functional, cell-based
Method in brief: (§4)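 HT1080 cells seeded at 2 × 10⁴/well, grown 24 h at 37 °C, then exposed to compounds for 24 h with or without 30 μg/mL etoposide. LDH release measured with a non-radioactive cytotoxicity kit; lysis-buffer wells served as high control. Substrate 30 min at room temperature, stopped, A490 read. Means of triplicates.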

[15] = target: T1, Complex of retinoic acid binding (CRABPII) and inhibitor of apoptosis (cIAP1) proteins (Homo sapiens); assay: Binding affinity to Flag-tagged cIAP1/CRABP2 expressed in human IMR32 cells assessed as reduction in MycN level at 1 to 10 uM after 48 hrs by Western blot analysis; type: cell-based; settings: IMR-32
HT-1080 [16] = assay: Induction of apoptosis in human HT1080 cells assessed as activation of caspase 3/7 at 30 uM after 24 hrs by fluorescence assay in presence of etoposide; type: functional, cell-based
Method in brief: (§5)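 HT1080 cells seeded at 2 × 10⁴/well, grown 24 h, then compounds added for 24 h with or without 30 μg/mL etoposide. Caspase-3/7 homogeneous reagent added, 10 h at room temperature. Fluorescence read at ex 485/em 535 nm and expressed as fold change in caspase activity. Means of triplicates; ANOVA with Bonferroni-type multiple t test.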

HT-1080 [17] = assay: Induction of apoptosis in human HT1080 cells assessed as activation of caspase 3/7 at 30 uM after 24 hrs by fluorescence assay; type: functional, cell-based; method in brief: as §5
[18] = target: T1, Complex of retinoic acid binding (CRABPII) and inhibitor of apoptosis (cIAP1) proteins (Homo sapiens); assay: Binding affinity to Flag-tagged cIAP1/CRABP2 expressed in human HT1080 cells assessed as induction in CRABP-2 degradation at 1 uM after 6 hrs by Western blot analysis; type: cell-based; settings: HT-1080; method in brief: as §1
IMR-32 [19] = assay: Inhibition of cell proliferation in human IMR32 cells after 72 hrs by Alamarblue assay; type: functional, cell-based; method in brief: as §2
[20] = target: T1, Complex of retinoic acid binding (CRABPII) and inhibitor of apoptosis (cIAP1) proteins (Homo sapiens); assay: Binding affinity to Flag-tagged cIAP1/CRABP2 expressed in human HT1080 cells assessed as induction in CRABP-2 degradation at 1 uM after 6 hrs by Western blot analysis in presence of MeBS; type: cell-based; settings: HT-1080
HT-1080 [21] = assay: Induction of apoptosis in human HT1080 cells at 1 to 30 uM after 24 hrs by lactate dehydrogenase assay; type: functional, cell-based; method in brief: as §4
[22] = target: T1, Complex of retinoic acid binding (CRABPII) and inhibitor of apoptosis (cIAP1) proteins (Homo sapiens); assay: Binding affinity to Flag-tagged cIAP1/CRABP2 expressed in human HT1080 cells assessed as induction in CRABP-2 degradation after 12 hrs by Western blot analysis; type: cell-based; settings: HT-1080; method in brief: as §1
HT-1080 [23] = assay: Induction of apoptosis in human HT1080 cells after 24 hrs by lactate dehydrogenase assay in presence of etoposide; type: functional, cell-based; method in brief: as §4
IMR-32 [24] = assay: Inhibition of cell proliferation in human IMR32 cells at 1 to 30 uM after 72 hrs by Alamarblue assay; type: functional, cell-based; method in brief: as §2
[25] = target: T1, Complex of retinoic acid binding (CRABPII) and inhibitor of apoptosis (cIAP1) proteins (Homo sapiens); assay: Binding affinity to Flag-tagged cIAP1/CRABP2 expressed in human HT1080 cells assessed as induction in CRABP-2 degradation at 0.1 to 10 uM after 6 hrs by Western blot analysis; type: cell-based; settings: HT-1080; method in brief: as §1
[26] = target: Baculoviral IAP repeat-containing protein 2 (Homo sapiens) (UniProt Q13490); assay: Induction of degradation of Flag-tagged cIAP1 expressed in HT1080 cells at […] by Western blot analysis in presence of MG132; type: cell-based; settings: HT-1080
[27] = target: Baculoviral IAP repeat-containing protein 2 (Homo sapiens) (UniProt Q13490); assay: Induction of auto-degradation of Flag-tagged cIAP1 expressed in HT1080 cells at […] by Western blot analysis; type: cell-based; settings: HT-1080
[28] = target: Baculoviral IAP repeat-containing protein 2 (Homo sapiens) (UniProt Q13490); assay: Inhibition of MeBS-induced degradation of Flag-tagged cIAP1 expressed in HT1080 cells at 100 to 1000 uM by Western blot analysis; type: cell-based; settings: HT-1080
XIAP (Homo sapiens) = assay: Binding affinity to Flag-tagged XIAP expressed in HT1080 cells assessed as degradation of XIAP at 0.1 to 10 uM after 6 hrs by Western blot analysis; settings: HT-1080

Row | Activity [1] | Activity [5] | Activity [9] | Compound | Activity (IMR-32 [4]) | Activity (HT-1080 [16]) | Activity (HT-1080 [17]) | Activity (HT-1080 [21]) | Activity (HT-1080 [23]) | inhibition (IMR-32 [24]) | other results
1 |  | inactive | Active | CC1=C(/C=C/C(C)=C/C=C/C(C)=C/C(=O)O)C(C)(C)CC/C1=N\OCC(=O)NCCOCCOCCNC(=O)[C@H](CC(C)C)NC(=O)[C@@H](O)[C@H](N)Cc1ccccc1 | Active | inactive | inactive |  |  |  | Activity [2]: inactive; Activity (MCF7): inactive; Activity [3]: Dose-dependent effect; Activity [6]: Active; Activity [7]: inactive; Activity [8]: Active; Activity [10]: Active; Activity [11]: Active; Activity [12]: inactive; Activity (HT-1080 [13]): inactive; Activity (HT-1080 [14]): inactive; Activity [15]: Active; Activity [18]: Active; inhibition (IMR-32 [19]): Dose-dependent effect; Activity [20]: inactive
2 |  | inactive | inactive | CC1=C(/C=C/C(C)=C/C=C/C(C)=C/C(=O)O)C(C)(C)CC/C1=N\OCC(=O)NCCOCCOCCNC(=O)[C@H](CC(C)C)NC(=O)CCCc1ccccc1 |  |  |  |  |  |  | Activity [25]: inactive
3 | inactive |  |  | CNC(=O)[C@H](CC(C)C)NC(=O)[C@@H](O)[C@H](N)Cc1ccccc1 | inactive |  |  |  |  | inactive | Activity [26]: inactive; Activity [27]: inactive; inhibition [28]: Active; Activity (XIAP (Homo sapiens)): inactive

Further lines, the compound ahead of its results:

Row | Compound | Activity [1] | Activity [5] | Activity [9] | Activity (IMR-32 [4]) | Activity (HT-1080 [16]) | Activity (HT-1080 [17]) | Activity (HT-1080 [21]) | Activity (HT-1080 [23]) | inhibition (IMR-32 [24]) | other results
4 | CNC(=O)[C@H](CC(C)C)NC(=O)CCCc1ccccc1 | inactive |  |  |  |  |  |  |  |  | 
5 | CC1=C(/C=C/C(C)=C/C=C/C(C)=C/C(=O)O)C(C)(C)CC/C1=N\OCC(=O)NCCOCCOCCOC(=O)[C@H](CC(C)C)NC(=O)[C@@H](O)[C@H](N)Cc1ccccc1 |  |  |  |  | Active | inactive | inactive | Dose-dependent effect |  | Activity [22]: Active
6 | COC(=O)[C@H](CC(C)C)NC(=O)[C@@H](O)[C@H](N)Cc1ccccc1 |  |  |  | inactive | Active | inactive | inactive | Dose-dependent effect | inactive | 
